Screening results as filed in PubChem.
PAX8 inh HTS = inhibitors of PAX8-driven TPO luciferase reporter, primary screen, RMG-I cells, single concentration. SteadyGlo, 24 h. AID 652154, 2013. 360,000 compounds, 1.2% hits. inhibition, % at 12.6 µM;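 active means mean replicate inhibition at least 60% with every replicate also reaching 60%; inconclusive means only one of the two criteria is met; inactive means mean below 60% and not all replicates reaching 60%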;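 further: luciferase light reporting Pax8 driven TPO promoter activity; plate controls were median of neutral control wells for no effect and mitoxantrone controls for full effect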
CDK5 p35 inh = inhibitors of human CDK5/p35 kinase, primary screen, biochemical, single concentration | Recombinant CDK5/p35, ADP-Glo luminescence, 60 min | AID 488839, 2010 | inhibition, % at 10 µM | Cyclin-dependent kinase 5 (Homo sapiens) + Cyclin-dependent kinase 5 activator 1 (Homo … | 330,000 compounds, 0.01% hits;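 active means highest replicate inhibition of at least 50% and at least 75% of replicates reaching 50%; inconclusive means only one of the two criteria met; inactive means both criteria failed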;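 further: plate controls were DMSO neutral control for no effect and GW8510 at 10 µM for full effect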
Target sequence (Q00535 whole entry, looked up): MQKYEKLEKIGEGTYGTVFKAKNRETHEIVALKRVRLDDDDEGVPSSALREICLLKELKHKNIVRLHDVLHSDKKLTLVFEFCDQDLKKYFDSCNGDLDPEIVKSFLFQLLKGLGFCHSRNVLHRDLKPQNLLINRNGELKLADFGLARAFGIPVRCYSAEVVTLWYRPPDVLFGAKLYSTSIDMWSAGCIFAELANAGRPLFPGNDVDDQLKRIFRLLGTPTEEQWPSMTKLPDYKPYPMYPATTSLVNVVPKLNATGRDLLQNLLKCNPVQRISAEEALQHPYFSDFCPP
Target sequence (Q15078 whole entry, looked up): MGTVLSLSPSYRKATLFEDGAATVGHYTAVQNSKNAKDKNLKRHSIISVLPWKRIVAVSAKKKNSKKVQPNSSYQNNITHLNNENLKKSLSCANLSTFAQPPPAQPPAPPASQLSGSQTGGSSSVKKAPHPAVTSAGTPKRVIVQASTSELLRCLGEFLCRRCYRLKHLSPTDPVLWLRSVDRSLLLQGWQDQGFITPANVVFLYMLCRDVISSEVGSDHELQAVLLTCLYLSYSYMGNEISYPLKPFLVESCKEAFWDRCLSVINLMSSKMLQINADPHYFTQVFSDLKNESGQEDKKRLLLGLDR
GSIS activator = GLuc luminescence reporter in INS-1E cells, primary screen for activators of glucose-dependent secretion of insulin; INS-1E GLuc reporter insulin secretion, 2-3 h; activation, % at 16.6 µM; 370,000 compounds, 0.61% hits;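 active means lowest replicate activation of at least 40%, so every replicate reaches that level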;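 further: 0% = median of neutral control wells and 100% = median of IBMX positive control wells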
Env fusion inh = inhibitors of HIV-1 Env-driven cell-cell fusion, primary screen, HeLa-JRFL effector, CEM21 target cells, luciferase | inhibition, % at 12.3 µM | 360,000 compounds, 1.1% hits;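 active means mean replicate inhibition score of at least 50 and every replicate individually at or above 50; inconclusive means only one of the two criteria met; inactive means mean below 50 and not all replicates reaching 50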;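 further: 0% = plate neutral controls and 100% = maraviroc near 300 nM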
dFosB act = activators of delta FosB homodimer, primary screen, biochemical, fluorescence polarization, TAMRA-CDK5 oligo, single point; 340,000 compounds, 0.99% hits; purified delta FosB; percent of positive-control signal above neutral wells; activation, % at 25 µM;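 active means mean activation above about 17%, with every replicate also reaching it, limit read from the data, passing the limit was not always enough; inconclusive means only one of the two conditions met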
Cneo AK release = Cryptococcus neoformans cell lysis inducers, primary screen, AK release luminescence, single concentration; C. neoformans lysis, adenylate kinase release luminescence, 4 h; normalised: neutral wells 0, clomiphene wells 100; lysis activity, % at 15 µM; 360,000 compounds, 0.2% hits; AID 651654, 2012;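 active means mean lysis activity across replicates of at least 80%, whatever share of replicates individually reach that level; inactive means mean lysis activity below 80%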
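read-out = cell lysis signal | test system = log-phase Cryptococcus neoformans yeast cells | input = cells at 5 × 10^6 per mL | medium = fresh YPD growth medium | signal = luminescent adenylate kinase detection reagent | timing = 4 h at 37 °C static, read 1 h later | dosing = single dose | controls = Clomiphene as positive lysis control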
Active calls of the source: *; ? = inconclusive; . = no result given; [ ] = dose if it differs, or a comment. Only some compounds are listed: those with a hit (about 2.9% of all), similar ones and a draw of the others.

SMILES | PAX8 inh HTS | CDK5 p35 inh | GSIS activator | Env fusion inh | dFosB act | Cneo AK release
COc1ccc2[nH]c(=O)c3c(c2c1)OC(C)(C)C=C3 | -25 | 8 | . | 136* | -2 | -2
O=C(Nc1ccc(F)cc1)N1CCCCN2[C@H](CO)[C@@H](c3ccc(C#Cc4ccccc4)cc3)[C@H]2C1 | 39 | . | -14 | . | . | 2
CN(C)C(=O)c1ccc(-c2ccccc2[C@@H]2[C@@H](C#N)N(C(=O)C3CCCC3)[C@@H]2CO)cc1 | . | . | -3 | . | . | .
Nc1cc(C(=O)OCC(=O)N2CCCC2=O)ccc1Cl | -5 | 2 | 5 | 66* | -4 | 0
CNC[C@@H]1Oc2ccc(NS(=O)(=O)c3ccc(Cl)cc3)cc2C(=O)N([C@H](C)CO)C[C@H]1C | 1 | . | 30 | . | . | 108*
COC(=O)c1ccc2c(=O)[nH]c(CSc3nc(-c4ccc(F)cc4)cs3)nc2c1 | 21 | 2 | 58* | 1 | -7 | .
CCCCC1Cc2[nH]c(=S)[nH]c(=O)c2C(c2ccc(Cl)cc2)O1 (configuration not stated) | -10 | . | . | -52 | . | 0
COc1ccc(Br)cc1/C=C/C(=O)c1ccc(NC(C)=O)cc1 | 105* | -1 | 34 | -256 | -5 | .
CC(C)C[C@H](NC(=O)c1nc[nH]c1C(=O)NC(c1ccccc1)c1ccccc1)C(=O)OC(C)(C)C | 67* | 1 | . | 14 | -9 | 8
O=C(CNC(=O)Cc1ccccc1)N=Nc1c(O)n(Cc2ccc3c(c2)OCO3)c2ccccc12 | 4 | -6 | 6 | 26 | 20* | 10
C[C@@H]1CCCCO[C@@H](CN(C)S(=O)(=O)c2ccc(F)cc2)[C@H](C)CN([C@H](C)CO)C(=O)c2cc(NS(=O)(=O)c3ccc(Cl)cc3)ccc2O1 | 86* | . | 1 | 24[16.7 µM] | . | -6
O=C(Nc1cccnc1)c1cccc(S(=O)(=O)N2CCc3ccccc32)c1 | 15 | -2 | -24 | 19 | -11 | .
COc1ccc([Si](C)(C)[C@H]2[C@H](CCO)O[C@@]3(C(=O)N(Cc4cccc(NC(=O)[C@H](C)O)c4)c4ccccc43)[C@@H]2C)cc1 | 86* | . | . | ? | . | 38
CCCOc1ccc(/C=N/NC(=O)C(=O)Nc2ccccn2)cc1 | 6 | 0 | 52* | -53 | 5 | 67
CN(Cc1ccccc1)c1nc2c(c(=O)[nH]c(=O)n2C)n1CCOc1ccccc1 | . | 2 | . | . | -8 | .
C[C@H]1CCCCO[C@H](CN(C)Cc2ccc(C(F)(F)F)cc2)[C@@H](C)CN([C@@H](C)CO)C(=O)c2cc(NC(=O)Nc3ccc(F)cc3)ccc2O1 | 96* | . | -7 | 58*[16.7 µM] | . | 0
COc1ccc(S(=O)(=O)N(C)C[C@H]2Oc3cc(C#CC4CC4)ccc3S(=O)(=O)N([C@H](C)CO)C[C@@H]2C)cc1 | . | . | -21 | 12[16.7 µM] | . | 2
Cc1cc2[nH]c3ccccc3c2c(C)n1 | 17 | -2 | 14 | -18 | -3 | .
C[C@@H]1CCCCO[C@@H](CN(C)Cc2ccc(C(F)(F)F)cc2)[C@@H](C)CN([C@H](C)CO)C(=O)c2cc(NS(=O)(=O)c3ccc(Cl)cc3)ccc2O1 | -16 | . | 11 | 4[16.7 µM] | . | -3
Cc1ccc(S(=O)(=O)N2CCCCC2)cc1C(=O)NCCC1=CCCCC1 | 4 | 2 | -10 | 73* | 6 | .
CCCN1C[C@H](C)[C@H](OC)CN(C)C(=O)c2cc(NC(=O)c3cccc(OC)c3)ccc2OC[C@@H]1C | . | . | 14 | . | . | .
CO[C@@H]1CN(C)C(=O)c2cc(NS(=O)(=O)c3cn(C)cn3)ccc2OC[C@@H](C)N(C)C[C@H]1C | 4 | . | 1 | -9[16.7 µM] | . | -3
Cc1cc(-c2ccc(Cl)cc2)n2nc(C)cc2n1 | -30 | -1 | 80* | 5 | -10 | 0
Cc1cc(C)cc(N=c2c([N+](=O)[O-])nn(-c3ccc4c(c3)OCCO4)n2O)c1 | 100* | -4 | -20 | 65* | -7 | -3
C[C@H](CO)N1C[C@H](C)[C@H](CN(C)C(=O)Nc2cccc3ccccc23)Oc2c(NC(=O)NC3CCCCC3)cccc2C1=O | 17 | . | -18 | -15[16.7 µM] | . | 1
SMILES | PAX8 inh HTS | CDK5 p35 inh | GSIS activator | Env fusion inh | dFosB act | Cneo AK release
Cc1cccc(NC(=O)CNC(=O)COc2ccc(-c3ccc(C#N)cc3)cc2)c1C | -5 | 0 | 67* | 26 | ? | .
COc1cccc(-n2c(SC)nnc2-c2c[nH]c3ccccc23)c1 | 10 | 0 | 0 | 17 | -11 | 0
CN(CC(=O)NC(=O)Nc1ccccc1F)Cc1ccccc1F | -100 | -3 | . | 66* | -10 | 0
Cn1c(=O)c2[nH]c(SCc3ccccn3)nc2n(C)c1=S | 9 | . | 181* | 2 | . | .
C[C@@H]1CN([C@H](C)CO)C(=O)c2cc(/C=C/c3ccccc3)cnc2O[C@@H]1CN(C)S(C)(=O)=O | . | . | -5 | -7[16.7 µM] | . | 87*
O=C(CCN1C(=O)/C(=C/c2ccccc2Cl)SC1=S)NN1CCOCC1 | 11 | 2 | -2 | -21 | -3 | 2
COc1ccccc1NC(=O)Nc1nnc(CC(=O)Nc2ccccc2C)s1 | 22 | -4 | 9 | 7 | 26* | .
COc1ccc(/C=C2\SC(=S)N(CCC(=O)Nc3ccc(O)cc3)C2=O)cc1 | -2 | 1 | -1 | -20 | 34* | 1
C[C@H](CO)N1C[C@H](C)[C@H](CN(C)S(=O)(=O)c2cccs2)Oc2ccc(NC(=O)Nc3ccccc3)cc2CC1=O | -11 | . | -17 | 105*[16.7 µM] | . | -5
O=C(CC(F)(F)F)N1C[C@H]2[C@@H](c3ccccc31)[C@@H](CO)N2C(=O)Cc1ccccc1 | 10 | . | -6 | . | . | -1
C/C=C/c1ccc2c(c1)O[C@@H](CN(C)C(=O)CN1CCOCC1)[C@@H](C)CN([C@H](C)CO)S2(=O)=O | . | . | -1 | 18[16.7 µM] | . | 0
Cc1cccc(C)c1NC(=O)CSc1nc(-c2ccco2)cc(C(F)(F)F)n1 | . | 0 | 15 | . | -2 | -1
COc1ccc(Nc2nccc(-c3ccc(C#N)cc3)n2)cc1 | 3 | 55* | 9 | -10 | -3 | 0
O=C(c1ccc2c(c1)OCO2)N1CC(=O)N2[C@H](CO)[C@H](c3ccc(C#CCC4CCCC4)cc3)[C@@H]2C1 | 26 | . | -16 | . | . | .
C[C@H]1CCCCO[C@@H](CN(C)S(=O)(=O)c2ccc(F)cc2)[C@@H](C)CN([C@@H](C)CO)C(=O)c2cc(NC(=O)NC3CCCCC3)ccc2O1 | 66* | . | -31 | ? | . | 0
Cc1[nH]c2ccccc2c1SCC(=O)N1CCCc2ccccc21 | 27 | 0 | . | 69* | -5 | 26
